Experimental data as given in ChEMBL document CHEMBL4017491, “Phthalazino[1,2-b]quinazolinones as p53 Activators: Cell Cycle Arrest, Apoptotic Response and Bak-Bcl-xl Complex Reorganization in Bladder Cancer Cells” (J Med Chem, 2017).
The source made the active and inactive calls. The rule behind the calls is not given here.

Tests used:
NCI-H460 = assay: Antiproliferative activity against human NCI-H460 cells by MTT assay; type: functional, cell-based
Procedure, shortened: (§1)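 Cell lines cultured in RPMI 1640 with 10% FBS. Viability read by MTT (5 mg/mL, 4 h at 37 °C), with formazan dissolved in DMSO and absorbance taken at 490 nm. Viability (%) = A490 treated / A490 control × 100. IC50 taken from dose-response curves, from three independent experiments each run in triplicate.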

T-24 [1] = assay: Antitumor activity against human T24 cells xenografted in BALB/C nude mouse assessed as tumor growth inhibition at 12 mg/kg, ip administered every 2 days for 16 days relative to control; type: functional; conditions: T-24, ip, read-out: TGI
J82 [2] = assay: Cell cycle arrest in human J82 cells assessed as accumulation at S phase at 1 uM after 48 hrs by propidium iodide staining based FACS analysis (reference value: 46.79 %); type: functional
Procedure, shortened: (§2)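 Cells treated with 1−10 μM for 48 h, trypsinized, and fixed in 70% ethanol. Stained with 50 μg/mL propidium iodide and phase distribution analyzed by flow cytometry. Mean ± SD from three independent measurements.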

T-24 [3] = assay: Effect on p53 expression in human T24 cells up to 10 uM after 24 hrs by Western blot analysis; type: functional, cell-based
Procedure, shortened: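 T24 cells (3 × 10^5 per well) grown to 85–95% confluence, then exposed 24 h to 0–10 μM. Whole-cell extracts run on SDS-PAGE and blotted to nitrocellulose. Probed with the indicated antibodies and AP-linked anti-rabbit IgG, with ECL detection. Blots stripped and reprobed for β-actin as loading control.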

J82 [4] = assay: Cell cycle arrest in human J82 cells assessed as accumulation at G1 phase at 10 uM after 48 hrs by propidium iodide staining based FACS analysis (reference value: 42.29 %); type: functional; procedure, shortened: as §2
T-24 [5] = assay: Cell cycle arrest in human T24 cells assessed as accumulation at sub-G1 phase at 1 to 10 uM after 48 hrs by propidium iodide staining based FACS analysis; type: functional; procedure, shortened: as §2
T-24 [6] = assay: Induction of apoptosis in human T24 cells assessed as apoptotic inducing factor translocation from mitochondria to nucleus at 1 to 10 uM after 48 hrs by Hoechst 33258 staining based fluorescence confocal microscopic analysis; type: functional, cell-based
Procedure, shortened: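 T24 cells on glass slides, treated for 48 h. Fixed in 4% paraformaldehyde, permeabilised with 1% Triton X-100, nuclei stained with Hoechst 33258 (final 0.5 μg/mL). Imaged by confocal fluorescence microscopy.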

Mus musculus [7] = assay: Toxicity in BALB/C nude mouse xenografted with human HepG2 cells at 6 to 12 mg/kg, ip administered every 2 days for 16 days; type: organism-based; conditions: in vivo
Procedure, shortened: (§3)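 Male BALB/C nude mice with HepG2 flank xenografts, n = 6/group. Given ip 6 or 12 mg/kg every 2 days in 5% DMSO/saline; vehicle and HCPT 6 mg/kg as controls. Clinical signs, food intake and body weight monitored; tumour size and weight measured three times weekly.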

[8] = biological target: Cellular tumor antigen p53 (Homo sapiens) (UniProt P04637); assay: Induction of phospho-p53 accumulation in mitochondria of human T24 cells up to 10 uM after 24 hrs by Western blot method
[9] = biological target: Cellular tumor antigen p53 (Homo sapiens) (UniProt P04637); assay: Induction of phospho-p53 accumulation in human T24 cells assessed as activation of bak at 1 to 10 uM after 48 hrs by Hoechst 33258 staining based fluorescence confocal microscopic analysis; type: cell-based
Procedure, shortened: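 T24 cells treated for 48 h, fixed in 4% paraformaldehyde. Immunostained with antibody to active (N-terminal) Bak and a Cy3-conjugated secondary antibody. Imaged by confocal microscopy at 400×.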

[10] = biological target: Cellular tumor antigen p53 (Homo sapiens) (UniProt P04637); assay: Activation of p53 in human T24 cells assessed as p53 phosphorylation after 24 hrs by Western blot analysis; type: cell-based
Procedure, shortened: (§4)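 T24 cells, 3 × 10^5 per well, grown to 85−95% confluence, then exposed to 0−10 μM for 24 h. Whole-cell extracts in sample buffer run on SDS-polyacrylamide gels and transferred to nitrocellulose. Blots probed with primary antibodies and AP-linked anti-rabbit IgG, detected by ECL. Blots stripped and reprobed for β-actin as loading control.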

T-24 [11] = assay: Cell cycle arrest in human T24 cells assessed as reduction in cell size at 5 uM after 48 hrs by FACS analysis relative to control; type: functional; design: scale not given: the % may be the effect or the level left
Procedure, shortened: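 T24 cells treated for 48 h with 5 μM or DMSO, then ethanol-fixed and PI-stained. Relative cell size taken as mean forward scatter (FSC-H) by flow cytometry, compared with control.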

J82 [12] = assay: Cell cycle arrest in human J82 cells assessed as accumulation at G2 phase at 1 uM after 48 hrs by propidium iodide staining based FACS analysis (reference value: 10.92 %); type: functional; procedure, shortened: as §2
T-24 [13] = assay: Cell cycle arrest in human T24 cells assessed as effect on cyclin D expression up to 10 uM after 24 hrs by Western blot analysis; type: functional, cell-based; procedure, shortened: as §4
HepG2 = assay: Antitumor activity against human HepG2 cells xenografted in BALB/C nude mouse assessed as tumor growth inhibition at 6 mg/kg, ip administered every 2 days for 16 days relative to control; type: functional; conditions: read-out: TGI
Procedure, shortened: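 Male BALB/C nude mice, 6 weeks old, given subcutaneous flank injection of 5 × 10^6 HepG2 cells; tumors of 80−200 mm3 randomized, n = 6/group. Dosing ip every other day, vehicle 5% DMSO in saline (v/v). Tumor length and width measured three times a week, volume V = lw2/2; growth inhibition expressed versus vehicle group. Body weight also recorded.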

T-24 [14] = assay: Antiproliferative activity against human T24 cells harboring p53 siRNA up to 5 uM after 48 hrs by MTT assay; type: functional, cell-based
Procedure, shortened: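 T24 cells pre-exposed to p53-siRNA or scrambled RNA for 24 h, then treated with a concentration series for 48 h. Proliferation measured by MTT read at 490 nm, expressed as % of control absorbance.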

Mus musculus [15] = assay: Down regulation of Bak expression in BALB/C nude mouse xenografted with human T24 cells at 6 to 12 mg/kg, ip administered every 2 days for 16 days by immunoblot analysis
T-24 [16] = assay: Antitumor activity against human T24 cells xenografted in BALB/C nude mouse assessed as tumor growth inhibition at 6 mg/kg, ip administered every 2 days for 16 days relative to control; type: functional; conditions: T-24, ip, read-out: TGI
T-24 [17] = assay: Effect on Bcl-Xl expression in human T24 cells up to 10 uM after 24 hrs by Western blot analysis; type: functional, cell-based; procedure, shortened: as §4
T-24 [18] = assay: Antiproliferative activity against human T24 cells by MTT assay; type: functional, cell-based; procedure, shortened: as §1
T-24 [19] = assay: Effect on cell cycle distribution in human T24 cells assessed as late apoptotic cells at 1 uM after 1 hr by Annexin V-FITC/propidium iodide staining based FACS analysis relative to control; type: functional
Escherichia coli = assay: Induction of conformational change in Escherichia coli pBR322 DNA at 1 to 10 uM after 1 hr by DNA relaxation assay
Procedure, shortened: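 Plasmid pBR322 incubated 1 h with 1–10 μM in 5 mM Tris-HCl, 50 mM NaCl, pH 7.2. Samples run on 1.5% agarose and stained with 0.5 μg/mL ethidium bromide. Lane controls: 1% DMSO (negative) and ethidium bromide (positive).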

Mus musculus [20] = assay: Toxicity in BALB/C nude mouse xenografted with human HepG2 cells assessed as effect on food consumption at 6 to 12 mg/kg, ip administered every 2 days for 16 days; type: organism-based; conditions: in vivo; procedure, shortened: as §3

Cellular tumor antigen p53 (Homo sapiens), sequence (P04637 whole entry, looked up): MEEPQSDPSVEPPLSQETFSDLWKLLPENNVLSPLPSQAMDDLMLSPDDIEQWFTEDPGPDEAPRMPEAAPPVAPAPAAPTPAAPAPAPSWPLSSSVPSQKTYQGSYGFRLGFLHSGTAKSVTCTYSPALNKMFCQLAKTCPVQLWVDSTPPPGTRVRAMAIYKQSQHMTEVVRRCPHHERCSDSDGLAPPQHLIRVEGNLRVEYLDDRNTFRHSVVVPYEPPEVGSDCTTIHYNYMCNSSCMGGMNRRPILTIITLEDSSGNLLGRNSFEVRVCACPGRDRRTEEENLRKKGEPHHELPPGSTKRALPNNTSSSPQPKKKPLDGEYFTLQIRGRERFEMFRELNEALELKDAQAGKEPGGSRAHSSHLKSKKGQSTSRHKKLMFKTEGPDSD

## CN(C)CCNc1nn2c(=O)c3cc(Br)ccc3nc2c2ccccc12
NCI-H460
  IC50: 5.03 µM
T-24 [1]
  inhibition in vivo at 12 mg/kg: 54.2%
J82 [2]
  Activity: 39.51%
T-24 [3]
  Activity: inactive
J82 [4]
  Activity: 12.13%
T-24 [5]
  Activity: Active
T-24 [6]
  Activity: Active
Mus musculus [7]
  Activity: Non-Toxic
[8]
  Activity: Active
[9]
  Activity: Active
[10]
  Activity: Dose-dependent effect
T-24 [11]
  Activity: 87.7%
J82 [12]
  Activity: 12%
T-24 [13]
  Activity: inactive
HepG2
  inhibition in vivo at 6 mg/kg: 43.6%
T-24 [14]
  Activity: inactive
Mus musculus [15]
  Activity: Active
T-24 [16]
  inhibition in vivo at 6 mg/kg: 44.8%
T-24 [17]
  Activity: inactive
T-24 [18]
  IC50: 3.09 µM
T-24 [19]
  Activity: 0%
Escherichia coli
  Activity: inactive
Mus musculus [20]
  Activity: Non-Toxic
